High-throughput results deposited in PubChem BioAssay by Johns Hopkins Ion Channel Center.
Compounds with a hit are over-represented: about 3.5% of the library has one in this group of screens.
MrgX1 antag: antagonists of human MrgX1 receptor. MRGX1-HEK293 calcium flux, Fluo-4, BAM8-22 antagonism; active compounds read low. Q96LB2. B-score at 10 µM. hit rate 1.3% among 310,000;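 active = calcium-response B-score plate-corrected more than 3 library SD below zero, starting fluorescence within 5 deviations, no agonist response on first addition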;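 also: peak minus trough fluorescence over baseline after final BAM8-22 challenge near maximal dose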
Target sequence (Q96LB2 whole entry, looked up): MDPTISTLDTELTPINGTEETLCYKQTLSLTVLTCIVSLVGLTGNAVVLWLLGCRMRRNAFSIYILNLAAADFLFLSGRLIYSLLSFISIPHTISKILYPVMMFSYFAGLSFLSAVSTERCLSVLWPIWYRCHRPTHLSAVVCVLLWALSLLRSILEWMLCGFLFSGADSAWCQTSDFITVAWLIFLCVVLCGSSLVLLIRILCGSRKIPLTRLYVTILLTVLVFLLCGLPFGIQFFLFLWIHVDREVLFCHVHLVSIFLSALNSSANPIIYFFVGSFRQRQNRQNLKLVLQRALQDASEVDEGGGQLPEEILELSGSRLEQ
RGS4 block: inhibitors of human RGS4 | HEK293 M3R/RGS4 inducible, Fluo-4 calcium flux; active compounds read high; triggered by carbachol at its EC20 | B-score at 10 µM | hit rate 0.45% among 310,000;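 active = B-score, a plate-corrected calcium signal, over three deviations above library mean, with baseline fluorescence within five deviations of library mean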;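 also: RGS4 expression induced by doxycycline in cells with stable M3 receptor; B-score is computed from the integrated fluorescence ratio over baseline after carbachol; higher B-score means a larger calcium signal and so more RGS4 inhibition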
Target sequence (P49798 whole entry, looked up): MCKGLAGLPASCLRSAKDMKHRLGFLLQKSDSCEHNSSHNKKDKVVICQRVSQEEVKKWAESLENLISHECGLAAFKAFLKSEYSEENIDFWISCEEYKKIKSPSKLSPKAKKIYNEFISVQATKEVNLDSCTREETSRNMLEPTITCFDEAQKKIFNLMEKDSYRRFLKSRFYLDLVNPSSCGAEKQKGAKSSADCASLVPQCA
MrgX1 allo act: human MrgX1 positive allosteric modulation, primary screen. MrgX1-HEK293, Fluo-4 calcium flux, FDSS; active compounds read high. B-score at 10 µM. hit rate 0.63% among 310,000. AID 588675;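 active = plate-corrected calcium response at least 3 library SD above typical, normal starting fluorescence, not activating the receptor alone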;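 also: compound read alongside a low EC10 to EC30 dose of BAM8-22 agonist; peak minus trough fluorescence over baseline measured at the second addition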
MrgX1 ag: human MrgX1 receptor agonism, primary screen | Q96LB2 | B-score at 10 µM | MrgX1-HEK293 cells, Fluo-4 calcium fluorescence, agonist mode; active compounds read high | AID 588627 | hit rate 0.44% among 310,000;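 active = calcium response B-score plate-corrected fluorescence ratio at least 3 library SD, with starting fluorescence B-score inside 5 SD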
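Test system: HEK293 cells stably expressing human MrgX1 receptor; Input: fifteen thousand cells per well; Dosing: compound delivered in addition one of three; Schedule: overnight seeding, then 1 h dark dye loading; Technique: Fluo-4 NW calcium fluorescence; Measure: B-scored fluorescence response ratio; Controls: positive and negative controls per plate.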
RGS4 pot: potentiators or activators of RGS4 | B-score at 10 µM | HEK293 M3R/inducible RGS4, carbachol calcium flux Fluo4; active compounds read low | hit rate 0.92% among 310,000;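 active = B-score of the integrated calcium signal more than 4 SD below the library mean, with starting fluorescence not abnormally high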;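 also: negative B-score means reduced calcium response which marks RGS4 activation or potentiation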
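test system = M3R-expressing HEK293 line, RGS4 induced by doxycycline | probe or stimulus = carbachol at ECmax as muscarinic agonist stimulus | timing = dye loading 30 min 37 °C, buffer rest 30 min RT | signal = calcium dye Fluo4 fluorescence | evaluation = B score from integrated fluorescence ratio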
An asterisk follows results filed as active; i = inactive; x = no result shown.

SMILES	MrgX1 antag	RGS4 block	MrgX1 allo act	MrgX1 ag	RGS4 pot
Clc1ccc(OCC#CCN2CCCCCC2)cc1	i	i	i	i	-7*
CC12CN3CCN(C1)CC(C)(C3)C2=NN	i	i	i	i	i
CCN(CC)c1ccc(/C=N/c2sc3c(c2C#N)C2CCN3CC2)c(O)c1	i	x	17*	i	x
Cc1cc(OCC(=O)O)c2c3c(c(=O)oc2c1)CCCC3	i	i	i	i	i
COc1cc(/C=C/c2nc3ccccc3c(=O)n2-c2ccc(O)cc2)ccc1O	i	i	i	i	-8.2*
COc1ccc(CNC(=O)CCC(=O)N2C[C@H]3C[C@H](C2)c2cccc(=O)n2C3)cc1	i	i	i	i	i
CC1=C2C(=O)C3C(CC=C4CC(O)CCC43C)C2CCC12OC1CC(C)CNC1C2C (stereo unspecified)	i	i	i	i	i
COc1ccc(-n2c(/C=C/c3ccc(O)c(O)c3)nc3ccccc3c2=O)cc1	i	i	i	i	i
Cc1cc(O)c2c(c1)OC(C)(C)C1=C2CC(C)CC1 (stereo unspecified)	i	i	i	i	i
CCc1nc2ccccc2c(=O)n1-c1ccccc1OC	i	i	i	i	i
O=C1/C(=C\c2ccccc2)C2OCC=C3CN4CCC56c7ccccc7N1C5C2C3CC46 (stereo unspecified)	-6.6*	i	i	i	i
CC(C)=CCc1c(O)cc2c(c1O)C(=O)CC(c1ccc(O)cc1)O2 (stereo unspecified)	i	i	i	i	-7.2*
CC(C)c1ccccc1NC1=NCCCS1	i	i	i	i	i
CC(Cc1ccccc1Sc1ccccc1)N(C)C (stereo unspecified)	i	i	i	i	-9.3*
O=C1NC(=O)N(c2ccc(Cl)cc2)C(=O)/C1=C\c1ccc(Sc2nc3ccccc3[nH]2)o1	i	i	17*	i	i
Clc1ccc(-c2nc3ccc(Cl)cn3c2CN2CCCCC2)cc1	i	i	i	i	i
CSc1ccc(CN2CCN(Cc3ccccc3Cl)CC2)cc1	i	i	i	i	i
O=c1[nH]c(O)c(N=Nc2ccc(SC(F)F)cc2)c(=O)[nH]1	i	i	13*	i	i
NNC(N)=O	i	x	i	i	x
CC1CC(C)CN(CC(=O)c2ccc(OC(F)F)cc2)C1 (stereo unspecified)	i	i	i	i	i
CCN(CC)P(=O)(Oc1ccccc1)Oc1ccccc1	i	i	i	i	i
CCOP(=O)(OCC)C(NC(=O)c1cccc([N+](=O)[O-])c1)C(Cl)(Cl)Cl (stereo unspecified)	i	i	i	i	i
COP(=O)(OC)C(NC(=O)C(C)(C)C)=C(Cl)Cl	-5.8*	i	i	i	i
O=c1[nH]c(O)c(/C=C2/C=CC(c3cc(Cl)ccc3Cl)=N2)c(=O)[nH]1	-7*	i	i	i	i
COc1ccc(C(=O)C2CN(C)CC2c2ccc(Cl)cc2)cc1 (stereo unspecified)	i	i	i	i	-7.2*
SMILES	MrgX1 antag	RGS4 block	MrgX1 allo act	MrgX1 ag	RGS4 pot
CS(=O)(=O)Nc1ccc(Cc2noc(-c3ccc4[nH]cc(CCN)c4c3)n2)cc1	i	i	i	i	i
C[N+]12CCC(CC1)C(C(O)(c1ccccc1)c1cccs1)C2 (stereo unspecified)	i	i	i	i	-7.7*
C[N+]12CCC(CC1)C(=C(c1ccccc1)c1ccccc1)C2	i	i	i	i	-8.8*
CCOC(=O)C1(CCc2ccccc2)CCN(Cc2cccc3c2OCO3)CC1	i	i	i	i	-7.5*
COc1ccc(C(=O)C2CCCN(Cc3ccc(C)s3)C2)c(OC)c1 (stereo unspecified)	i	i	i	i	i
Nc1ccc2ccc3cccc[n+]3c2c1	i	i	i	i	-7.6*
Cc1cc(OC(=O)c2cccs2)c2c3c(c(=O)oc2c1)CCCC3	i	i	i	i	-7.3*
CCOC(=O)C1(CCCc2ccccc2)CCN(C2CCCC2)CC1	i	i	i	i	-7*
O=c1[nH]c(=S)n(-c2ccccc2Cl)c(O)c1C=NCCN1CCNCC1	i	i	i	i	i
C=CCN1C(=O)/C(=C\c2ccc(N3CCOCC3)o2)C(=O)NC1=S	i	i	i	i	i
CC1Oc2cc3c(-c4c(O)cc(O)c5c(O)c6c(cc45)OC(C)C(C)C6=O)c(O)cc(O)c3c(O)c2C(=O)C1C (stereo unspecified)	-5.9*	i	i	i	i
O=C(/C=C/c1c[nH]c2ccccc12)c1c(O)n(CCc2ccccc2)c(=O)[nH]c1=O	i	i	i	i	i
O=C(c1ccccc1)C(CN1CCCC1)c1ccccc1 (stereo unspecified)	i	i	i	i	-8.4*
CCN(CC)c1ccc(CNCCc2ccccc2F)cc1	i	i	i	i	-7*
CN(C)CCSC1c2ccccc2CSc2ccccc21 (stereo unspecified)	i	i	i	i	-9.1*
Cc1ccc2c(c1)CC1(CN2C)C(=O)NC(=O)N(c2ccccc2C)C1=O (stereo unspecified)	-8.5*	i	i	i	i
CCCCCn1c(=O)c(C(=O)Nc2cccc(C)n2)c(O)c2ccccc21	i	i	i	i	i
CCN1CCN(CC(c2ccccc2)c2ccccc2)CC1	i	i	i	i	-7*
O=C(O)Cn1cc(/C=C2\C(=O)NC(=O)N(c3ccc(Cl)cc3)C2=O)c2ccccc21	i	i	i	i	i
CC[C@@H]1C(=O)OC[C@@H]1Cc1cncn1C	i	x	8.7*	i	x
CCOP(=O)(OCC)C(O)c1cccnc1 (stereo unspecified)	i	i	i	i	i
Cc1ccc(OCCOc2cccc(C=C3C(=O)NC(=O)NC3=O)c2)c(C)c1	i	i	i	i	i
CC(C)(C)n1cc(C(=O)c2ccccc2)cc1-c1ccccc1	i	i	i	i	i
